pIC50, pKi: −log10 of the molar value. Where a SMILES comes first, the peptide text is derived from it. [ ]: non-standard residue; d: D form. Dmt = Cc1cc(O)cc(C)c1C[C@H](N)C(=O)O
Tests used:
Mu-type opioid receptor [1] = molecular target: Mu-type opioid receptor (Rattus norvegicus, UniProt P33535); assay: Displacement of [3H]DAMGO from mu opioid receptor in Sprague-Dawley rat brain P2 synaptosome membrane; assay type: tissue-based
How it was run: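 Competition binding at equilibrium (2.5 h, 22 °C) on Sprague-Dawley rat (150–160 g) brain P2 synaptosomes, preincubated 60 min at 22 °C to remove endogenous opioids. Radioligands: 3.5 nM [3H]DAMGO (μ) or 1.9 nM [3H]deltorphin-II (δ); nonspecific with 2 µM unlabeled peptide. GF/C filtration; duplicates, 5–8 doses, several preparations. Ki by Cheng-Prusoff (Kd 3.5 nM DAMGO, 1.4 nM deltorphin-II).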

[2] = molecular target: Delta-type opioid receptor (Rattus norvegicus, UniProt P33533); assay: Displacement of [3H]deltorphin 2 from delta opioid receptor in Sprague-Dawley rat brain P2 synaptosome membrane; assay type: tissue-based
Delta-type opioid receptor (Rattus norvegicus, UniProt P33533), sequence (P33533 whole entry): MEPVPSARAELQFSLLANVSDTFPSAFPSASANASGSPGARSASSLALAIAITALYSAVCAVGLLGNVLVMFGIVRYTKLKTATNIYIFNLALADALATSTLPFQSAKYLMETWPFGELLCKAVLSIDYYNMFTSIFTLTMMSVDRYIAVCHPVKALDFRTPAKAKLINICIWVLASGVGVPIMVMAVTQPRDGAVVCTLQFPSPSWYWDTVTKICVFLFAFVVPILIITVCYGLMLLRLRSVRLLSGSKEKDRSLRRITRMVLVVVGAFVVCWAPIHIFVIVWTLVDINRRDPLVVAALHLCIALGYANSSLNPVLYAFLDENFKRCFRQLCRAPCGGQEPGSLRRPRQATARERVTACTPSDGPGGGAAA

[3] = molecular target: Opioid receptors; mu & delta (Rattus norvegicus) (UniProt P33533+P33535); assay: Selectivity for mu opioid receptor over delta opiod receptor in Sprague-Dawley rat brain P2 synaptosome membrane; assay type: tissue-based
Opioid receptors; mu & delta (Rattus norvegicus), sequence (P33533 whole entry, looked up): as the sequence (P33533 whole entry) above
Opioid receptors; mu & delta (Rattus norvegicus), sequence (P33535 whole entry, looked up): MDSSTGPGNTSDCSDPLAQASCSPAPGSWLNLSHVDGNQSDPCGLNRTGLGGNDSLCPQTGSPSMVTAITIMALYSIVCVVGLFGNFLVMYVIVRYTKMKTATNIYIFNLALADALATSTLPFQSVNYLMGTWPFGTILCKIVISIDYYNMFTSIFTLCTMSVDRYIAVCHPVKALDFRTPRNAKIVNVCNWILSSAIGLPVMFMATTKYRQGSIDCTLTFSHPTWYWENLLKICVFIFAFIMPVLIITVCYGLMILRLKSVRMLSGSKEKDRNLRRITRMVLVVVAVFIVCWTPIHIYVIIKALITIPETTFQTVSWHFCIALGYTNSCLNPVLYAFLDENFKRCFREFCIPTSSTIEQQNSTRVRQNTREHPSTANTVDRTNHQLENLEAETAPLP

[4] = molecular target: Kappa-type opioid receptor (Cavia porcellus, UniProt P41144); assay: Displacement of [3H]U-69593 from kappa opioid receptor in Hartley guinea pig cerebellum P2 synaptosome membrane; assay type: tissue-based
Kappa-type opioid receptor, sequence (P41144 whole entry): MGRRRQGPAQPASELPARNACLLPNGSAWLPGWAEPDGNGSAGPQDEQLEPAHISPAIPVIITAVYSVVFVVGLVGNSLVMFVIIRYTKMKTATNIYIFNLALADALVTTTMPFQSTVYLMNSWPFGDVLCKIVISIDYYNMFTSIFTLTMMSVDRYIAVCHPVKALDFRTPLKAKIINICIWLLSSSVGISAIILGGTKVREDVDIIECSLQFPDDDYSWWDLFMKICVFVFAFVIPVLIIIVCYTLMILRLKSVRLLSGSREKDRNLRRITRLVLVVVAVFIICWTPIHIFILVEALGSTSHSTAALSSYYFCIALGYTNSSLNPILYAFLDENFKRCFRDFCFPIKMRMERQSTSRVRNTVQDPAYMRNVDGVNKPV

Mu-type opioid receptor [5] = molecular target: Mu-type opioid receptor (Cavia porcellus, UniProt P97266); assay: Agonist activity at mu opioid receptor in Hartley guinea pig ileum assessed as inhibition of electrically-stimulated muscle contraction; assay type: functional, tissue-based
Mu-type opioid receptor (Cavia porcellus, UniProt P97266), sequence (P97266 whole entry): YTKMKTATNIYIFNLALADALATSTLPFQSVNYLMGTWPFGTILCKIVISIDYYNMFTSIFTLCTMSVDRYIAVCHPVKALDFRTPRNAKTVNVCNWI
How it was run: (§1)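 Isolated tissue: myenteric plexus longitudinal muscle strips (2–3 cm) from small intestine of male Hartley guinea pigs (μ), or single mouse vas deferens (δ), in organ baths with balanced salt solution, pH 7.5. Inhibition of electrically evoked contraction; IC50 (nM) from dose-response curves, mean ± SE of five to six separate assays.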

[6] = molecular target: T1, Delta-type opioid receptor (Mus musculus, UniProt P32300); assay: Agonist activity at delta opioid receptor in mouse vas deferens assessed as inhibition of electrically-stimulated muscle contraction; assay type: functional, tissue-based; how it was run: as §1
T1 sequence (P32300 whole entry): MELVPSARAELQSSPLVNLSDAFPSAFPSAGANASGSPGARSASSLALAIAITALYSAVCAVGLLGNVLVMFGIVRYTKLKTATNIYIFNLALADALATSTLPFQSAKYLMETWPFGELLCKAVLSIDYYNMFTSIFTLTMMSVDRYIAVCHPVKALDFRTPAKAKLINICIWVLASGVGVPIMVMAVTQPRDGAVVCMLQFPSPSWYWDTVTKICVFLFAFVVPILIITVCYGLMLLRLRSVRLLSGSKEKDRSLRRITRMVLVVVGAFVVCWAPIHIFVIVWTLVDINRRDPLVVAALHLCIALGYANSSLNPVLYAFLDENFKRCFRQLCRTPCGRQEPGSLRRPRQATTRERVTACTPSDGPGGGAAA

[7] = molecular target: Delta-type opioid receptor (Mus musculus) (UniProt P32300); assay: Agonist activity at delta opioid receptor in mouse vas deferens assessed as inhibition of electrically-stimulated muscle contraction at 10000 nM; assay type: functional, tissue-based; parameters: scale not given: the % may be the effect or the level left
Delta-type opioid receptor (Mus musculus), sequence (P32300 whole entry): as above
How it was run: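 Mouse vas deferens in organ bath, physiological buffer pH 7.5; maximal inhibition of electrically evoked contraction recorded at 10,000 nM.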

[8] = molecular target: T1, Delta-type opioid receptor; assay: Antagonist activity at delta opioid receptor in mouse vas deferens assessed as inhibition of deltorphin 2-induced response; assay type: functional, tissue-based; conditions: read-out: pA2 (converted)
How it was run: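 Single mouse vas deferens in organ bath, pH 7.5 buffer; δ antagonism measured against deltorphin II-induced inhibition of electrically evoked contraction. pA2 from Schild plot: negative log molar concentration needed to double deltorphin II concentration for the original response.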

Mu-type opioid receptor (Rattus norvegicus, UniProt P33535), sequence (P33535 whole entry): as the sequence (P33535 whole entry, looked up) above

SMILES: Cc1cc(C)c(C[C@H](NC(=O)[C@@H]2CCCN2C(=O)[C@@H](N)Cc2c(C)cc(O)cc2C)C(=O)N[C@@H](Cc2ccccc2)C(N)=O)c(C)c1
- pKi (Mu-type opioid receptor [1]): 9.74
- pKi [2]: 8.74
- Ratio Ki [3]: 10
- pKi [4]: 6.76
- pIC50 (Mu-type opioid receptor [5]): 9.68
- pIC50 [6]: < 5.00
- Activity [7]: > 22.2%
- Kb [8]: 0.891 nM

SMILES: Cc1cc(C)c(C[C@H](NC(=O)[C@@H]2CCCN2C(=O)[C@@H](N)Cc2ccc(O)cc2)C(=O)N[C@@H](Cc2ccccc2)C(N)=O)c(C)c1
- pKi (Mu-type opioid receptor [1]): 9.36
- pKi [2]: 5.87
- Ratio Ki [3]: 3090
- pIC50 (Mu-type opioid receptor [5]): 8.72
- pIC50 [6]: < 5.00
- Activity [7]: > 36.2%

SMILES: CCc1cccc(C)c1C[C@H](NC(=O)[C@@H]1CCCN1C(=O)[C@@H](N)Cc1c(C)cc(O)cc1C)C(=O)N[C@@H](Cc1ccccc1)C(N)=O
- pKi (Mu-type opioid receptor [1]): 9.68
- pKi [2]: 8.52
- Ratio Ki [3]: 14
- pKi [4]: 6.56
- pIC50 (Mu-type opioid receptor [5]): 9.77
- pIC50 [6]: 9.29

SMILES: Cc1cc(C)cc(C[C@H](NC(=O)[C@@H]2CCCN2C(=O)[C@@H](N)Cc2ccc(O)cc2)C(=O)N[C@@H](Cc2ccccc2)C(N)=O)c1
- pKi (Mu-type opioid receptor [1]): 8.21
- pKi [2]: 5.46
- Ratio Ki [3]: 558
- pIC50 (Mu-type opioid receptor [5]): 6.41
- pIC50 [6]: < 5.00
- Activity [7]: > 8%

SMILES: Cc1cccc(C)c1C[C@H](NC(=O)[C@@H]1CCCN1C(=O)[C@@H](N)Cc1c(C)cc(O)cc1C)C(=O)N[C@@H](Cc1ccccc1)C(N)=O
- pKi (Mu-type opioid receptor [1]): 10.16
- pKi [2]: 8.64
- Ratio Ki [3]: 33
- pKi [4]: 7.03
- pIC50 (Mu-type opioid receptor [5]): 9.92
- Kb [8]: 7.08 nM

SMILES: Cc1ccccc1C[C@H](NC(=O)[C@@H]1CCCN1C(=O)[C@@H](N)Cc1ccc(O)cc1)C(=O)N[C@@H](Cc1ccccc1)C(N)=O
- pKi (Mu-type opioid receptor [1]): 9.66
- pKi [2]: 5.76
- Ratio Ki [3]: 7880
- pIC50 (Mu-type opioid receptor [5]): 8.88
- pIC50 [6]: 7.80

SMILES: Cc1cc(O)cc(C)c1C[C@H](NC(=O)[C@@H]1CCCN1C(=O)[C@@H](N)Cc1c(C)cc(O)cc1C)C(=O)N[C@@H](Cc1ccccc1)C(N)=O (H-[Dmt]P[Dmt]F-NH2)
- pKi (Mu-type opioid receptor [1]): 10.04
- pKi [2]: 7.09
- pKi [4]: 6.00
- pIC50 (Mu-type opioid receptor [5]): 8.71
- pIC50 [6]: < 5.00
- Kb [8]: 87.1 nM

SMILES: Cc1cccc(C(C)C)c1C[C@H](NC(=O)[C@@H]1CCCN1C(=O)[C@@H](N)Cc1ccc(O)cc1)C(=O)N[C@@H](Cc1ccccc1)C(N)=O
- pKi (Mu-type opioid receptor [1]): 9.35
- pKi [2]: 6.27
- Ratio Ki [3]: 1220
- pIC50 (Mu-type opioid receptor [5]): 8.56

SMILES: Cc1cc(C)cc(C[C@H](NC(=O)[C@@H]2CCCN2C(=O)[C@@H](N)Cc2c(C)cc(O)cc2C)C(=O)N[C@@H](Cc2ccccc2)C(N)=O)c1
- pKi (Mu-type opioid receptor [1]): 9.96
- pKi [2]: 7.94
- Ratio Ki [3]: 105
- pKi [4]: 6.08
- pIC50 (Mu-type opioid receptor [5]): 7.84
- pIC50 [6]: < 5.00
- Activity [7]: > 7.1%
- Kb [8]: 170 nM

SMILES: Cc1cc(O)cc(C)c1C[C@H](NC(=O)[C@@H]1CCCN1C(=O)[C@@H](N)Cc1ccc(O)cc1)C(=O)N[C@@H](Cc1ccccc1)C(N)=O (H-YP[Dmt]F-NH2)
- pKi (Mu-type opioid receptor [1]): 8.58
- pKi [2]: 5.52
- pIC50 (Mu-type opioid receptor [5]): 6.27
- pIC50 [6]: 6.01

SMILES: Cc1cccc(C)c1C[C@H](NC(=O)[C@@H]1CCCN1C(=O)[C@@H](N)Cc1ccc(O)cc1)C(=O)N[C@@H](Cc1ccccc1)C(N)=O
- pKi (Mu-type opioid receptor [1]): 10.36
- pKi [2]: 5.84
- Ratio Ki [3]: 32700
- pKi [4]: < 5.40
- pIC50 (Mu-type opioid receptor [5]): 9.42
- pIC50 [6]: 8.86

SMILES: Cc1ccccc1C[C@H](NC(=O)[C@@H]1CCCN1C(=O)[C@@H](N)Cc1c(C)cc(O)cc1C)C(=O)N[C@@H](Cc1ccccc1)C(N)=O
- pKi (Mu-type opioid receptor [1]): 9.74
- pKi [2]: 8.34
- Ratio Ki [3]: 26
- pKi [4]: 6.75
- pIC50 (Mu-type opioid receptor [5]): 9.80
- pIC50 [6]: < 5.00
- Activity [7]: 0%
- Kb [8]: 257 nM

SMILES: Cc1cc(O)cc(C)c1C[C@H](N)C(=O)N1CCC[C@H]1C(=O)N[C@@H](Cc1ccccc1)C(=O)N[C@@H](Cc1ccccc1)C(N)=O
- pKi (Mu-type opioid receptor [1]): 9.59
- pKi [2]: 7.00
- Ratio Ki [3]: 382
- pKi [4]: 6.31
- pIC50 (Mu-type opioid receptor [5]): 9.59
- pIC50 [6]: 9.23

SMILES: Cc1cc(O)ccc1C[C@H](NC(=O)[C@@H]1CCCN1C(=O)[C@@H](N)Cc1ccc(O)cc1)C(=O)N[C@@H](Cc1ccccc1)C(N)=O
- Ratio Ki [3]: 1150

SMILES: Cc1cc(O)ccc1C[C@H](NC(=O)[C@@H]1CCCN1C(=O)[C@@H](N)Cc1c(C)cc(O)cc1C)C(=O)N[C@@H](Cc1ccccc1)C(N)=O
- Ratio Ki [3]: 878
- Activity [7]: < 1%

SMILES: Cc1cc(O)cc(C)c1C[C@H](N)C(=O)N1CCC[C@H]1C(=O)N[C@@H](Cc1c(C)cccc1C(C)C)C(=O)N[C@@H](Cc1ccccc1)C(N)=O
- pKi (Mu-type opioid receptor [1]): 9.49
- pKi [2]: 8.34
- Ratio Ki [3]: 14
- pKi [4]: 6.69
- pIC50 (Mu-type opioid receptor [5]): 9.70
- pIC50 [6]: 8.25

SMILES: CCc1cccc(C)c1C[C@H](NC(=O)[C@@H]1CCCN1C(=O)[C@@H](N)Cc1ccc(O)cc1)C(=O)N[C@@H](Cc1ccccc1)C(N)=O
- pKi (Mu-type opioid receptor [1]): 9.34
- pKi [2]: 6.31
- Ratio Ki [3]: 1070
- pIC50 (Mu-type opioid receptor [5]): 8.63
- pIC50 [6]: 6.56
